Results gathered from unrelated publications.
Lines come from different studies, so protocols differ.
Target: Cytochrome P450 2D6 (CYP2D6, Homo sapiens, UniProt P10635)

Nc1nc(N)c2nc(CNc3cccc4ccccc34)cnc2n1 — inhibition (enzyme activity, inhibitor, luciferase; 10 µM): 102%
C=CC(=O)Nc1cc(Nc2nccc(Nc3cc(Cl)c(F)cc3C(C)(C)O)n2)c(OC)cc1N1CC[C@@H](N(C)C)C1 — inhibition (enzyme activity, inhibitor; human, liver microsomes; 10 µM): < 20%
Nc1ccc(S(=O)(=O)Nc2ccnn2-c2ccccc2)cc1 — inhibition (enzyme activity, inhibitor; human, liver microsomes; 10 µM): -23%
CCN(Cc1cnc2nc(N)nc(N)c2n1)c1ccc(C(=O)N2CCC(C(=O)OC)CC2)cc1 — inhibition (enzyme activity, inhibitor, luciferase; 10 µM): -20%
Cc1nc2c([nH]1)c(=O)n(C)c(=O)n2Cc1ccco1 — inhibition (enzyme activity, inhibitor; human, liver microsomes; 40 µM): -35%
C[C@H]1C[C@@H](N2C(=N)N[C@](C)(c3cccc(NC(=O)c4cccc(C#N)c4)c3Cl)CC2=O)CCO1 — inhibition (enzyme activity, inhibitor; human, liver microsomes; 20 µM, 15 min): 45%
Cc1cccc(F)c1N1CCC(N2Cc3cn(CC(C)(F)F)nc3N(Cc3ccccc3C(F)(F)F)C2=O)CC1 — IC50 (enzyme activity, inhibitor; human, liver microsomes): > 10 µM
C=C[C@H]1C[N@@]2CC[C@H]1C[C@@H]2[C@@H](O)c1ccnc2ccc(OC)cc12 — inhibition (enzyme activity, inhibitor; human, liver microsomes; 1 µM): 80.8%
Cc1ccc(C(=O)N2CCOC[C@H]2Cc2cccc(-n3nccn3)c2)c(-n2nccn2)c1 — inhibition (enzyme activity, inhibitor; human, liver microsomes; 100 µM): 33%
CC(=O)c1cccc(OCc2cc(C(=O)N(C)[C@@H](C)c3ccccn3)no2)c1 — IC50 (enzyme activity, inhibitor; human, liver microsomes): > 30 µM
CCc1cc(/C(C)=N/OCc2ccc(C3CCCCC3)c(C(F)(F)F)c2)ccc1CN1CC(C(=O)O)C1 — inhibition (enzyme activity, inhibitor; human, liver microsomes; 200 µM, 20 min): 17.4%
NC(=O)C1CCCN1C(=O)Cc1ccc(N(CCCO)Cc2cnc3nc(N)nc(N)c3n2)cc1 (centres unmarked) — inhibition (enzyme activity, inhibitor, luciferase; 10 µM): -13.9%
CC1(CO)C(O[C@@H]2O[C@H](C(=O)O)[C@@H](O)[C@H](O)[C@H]2O)CC[C@@]2(C)C1CC[C@]1(C)C2CC=C2[C@H]3CC(C)(C)[C@H](O)[C@@H](O)[C@]3(CO)[C@H](O)C[C@]21C (some centres unmarked) — IC50 (enzyme activity, inhibitor, mass spectrometry; human, liver microsomes): > 90 µg/mL
CN(Cc1cnc2nc(N)nc(N)c2n1)c1ccc(C(=O)N2CCCCC2)cc1 — inhibition (enzyme activity, inhibitor, luciferase; 10 µM): -23.3%
COCCc1ccc(OCC(O)CNC(C)C)cc1 (centres unmarked) — AUC(0-inf) (human, plasma; oral, 100 mg, single dose, healthy volunteers): 770 ng·h/mL
NC(=O)C1CCN(C(=O)Cc2ccc(N(CCCO)Cc3cnc4nc(N)nc(N)c4n3)cc2)CC1 — inhibition (enzyme activity, inhibitor, luciferase; 10 µM): -15.4%
O=C(N[C@H](Cc1c[nH]c2ccccc12)C(=O)Nc1ccncc1)c1ccc(-c2cc(F)ccc2F)cc1F — inhibition (enzyme activity, inhibitor; human, liver microsomes; 1 µM): 47%
